Data published in ChEMBL document CHEMBL4513216, “Probing the Open Global Health Chemical Diversity Library for Multistage-Active Starting Points for Next-Generation Antimalarials” (ACS Infect Dis, 2020).

Experiment: Toxicity liver stage against HepG2, at 10uM
Format: cell-based
Set-up: test concentration 10 uM, cell line HepG2-A16-CD81EGFP
Conditions: human, HepG2-A16-CD81EGFP cells; read-out: INHIBITION
Summary of the method: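 Uninfected HepG2-A16-CD81EGFP cells, 3 × 10^3 per well, 1536-well, plated on prespotted compound at 10 μM final, parasite-free screening media added to match infected plates; puromycin 10 μM positive, DMSO 0.5% negative; run in parallel with 48 h PbLuc assay at 37 °C, 5% CO2; viability by CellTiter-Glo luminescence, normalized to controls.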

## CC(C(=O)N1CCn2cncc2C1)N1CCCC1 (centres undefined)
  cytotoxicity at 10 µM: 6.38%

## Cc1cc(=O)n(C)cc1NC(=O)Cc1cccc(F)c1
  cytotoxicity at 10 µM: -3.86%

## COc1ccc(CC(=O)N(C)Cc2nnc3ccccn23)cc1
  cytotoxicity at 10 µM: 5.44%

## Cc1nc(CN2CCO[C@@H]3CN(C(=O)NC(C)C)CC[C@@H]3C2)cs1
  cytotoxicity at 10 µM: 0.41%

## Cc1cc(CNc2ccnn2C)ccc1-n1cncn1
  cytotoxicity at 10 µM: -43.2%

## O=C(NCc1ccc(F)cc1)N1CCN(CC(O)C2CC2)CC1 (centres undefined)
  cytotoxicity at 10 µM: 8.88%

## CN1CCC(NC(=O)Nc2cnn(-c3ccccc3Cl)c2)C1=O (centres undefined)
  cytotoxicity at 10 µM: -4.17%

## CCN1C[C@@H]2[C@@H](OC)CCN(C(=O)c3cc(C)nn3CC)[C@@H]2C1
  cytotoxicity at 10 µM: -118%

## CCN1C[C@H]2CCN(c3ncccn3)CC[C@H]2S1(=O)=O
  cytotoxicity at 10 µM: -7.08%

## O=S(=O)(CCN1CCN(c2ccccc2O)CC1)c1ccc(Br)cc1
  cytotoxicity at 10 µM: 10.7%

## CC(C)(CNc1cn[nH]c(=O)c1Cl)c1ccc2c(c1)OCCO2
  cytotoxicity at 10 µM: 2%

## CC(C)c1noc(CCCC(=O)N2CCN(Cc3ccncc3)CC2)n1
  cytotoxicity at 10 µM: -6.59%

## CCC(CO)N(C/C(C)=C/c1ccco1)Cc1ccccn1 (centres undefined)
  cytotoxicity at 10 µM: -2.46%

## O=C(O)c1ccc(N2CCC(Oc3cccc(F)c3)CC2)nc1
  cytotoxicity at 10 µM: -60.7%

## O=C1CC(c2cccs2)c2cnn(C3CCCC3)c2N1 (centres undefined)
  cytotoxicity at 10 µM: 23.3%

## CC(CC(=O)N1CCCS1(=O)=O)c1ccccc1C(F)(F)F (centres undefined)
  cytotoxicity at 10 µM: 8.92%

## COC[C@@]12CCO[C@@H]1CCN(C(=O)c1ccc(F)c(F)c1)C2
  cytotoxicity at 10 µM: -2.59%

## CN1CCC(Cc2noc(-c3cccc(Oc4ncccn4)c3)n2)CC1
  cytotoxicity at 10 µM: -5.21%

## Cc1nn2c(NC(=O)CSc3ncccn3)csc2nc1=O
  cytotoxicity at 10 µM: 2.74%

## Cc1nc(N2CCOCC2)nc2c1CCN(C(=O)C1(C#N)CC1)CC2
  cytotoxicity at 10 µM: -117%

## COC1COC2(CCN(C(=O)c3cscn3)CC2)C1 (centres undefined)
  cytotoxicity at 10 µM: 6.13%

## COC(=O)N1CCC(NC(=O)N2CCCC2c2ccsc2)CC1 (centres undefined)
  cytotoxicity at 10 µM: 10.5%

## COc1ccc(OC)c(Sc2ncccc2C(=O)NCCSC)c1
  cytotoxicity at 10 µM: 20.7%

## Cc1c(F)cc(C(=O)O)cc1S(=O)(=O)Nc1ccccc1
  cytotoxicity at 10 µM: -4.54%

## Fc1cccc(OC2CCN(CCn3cc4ccccc4n3)CC2)c1
  cytotoxicity at 10 µM: 8.33%

## CCc1[nH]c2c(CNC(=O)[C@@H]3CCCN3C)cc(C)cc2c1C
  cytotoxicity at 10 µM: -3.33%

## Cc1c[nH]c(CN(C)C(C(=O)O)c2c(F)cccc2Cl)n1 (centres undefined)
  cytotoxicity at 10 µM: -41.7%

## CC(=O)c1c(F)cccc1NCC(O)c1ccc(F)c(F)c1 (centres undefined)
  cytotoxicity at 10 µM: 13.3%

## COC(=O)[C@@H]1C[C@@H](O)CN1Cc1ccn(-c2ccc(F)cc2)n1
  cytotoxicity at 10 µM: -5.17%

## Cc1noc(C)c1CN(C)CCC(=O)N1CCc2sccc2C1
  cytotoxicity at 10 µM: 0.265%

## CCCc1nnsc1C(=O)NCC(O)c1ccc(SC)cc1 (centres undefined)
  cytotoxicity at 10 µM: 1.71%

## O=C1COC2(COCCN(Cc3ccsc3)C2)CN1c1ccoc1 (centres undefined)
  cytotoxicity at 10 µM: -73.5%

## CC(C)CNC(=O)Cn1ccc2ccccc21
  cytotoxicity at 10 µM: -43.4%

## O=C1CC2(CCN(S(=O)(=O)c3cccs3)C2)CN1c1cccc(F)c1 (centres undefined)
  cytotoxicity at 10 µM: -1.51%

## CS(=O)(=O)N1CCc2sc(C(=O)NCc3ccccc3)cc21
  cytotoxicity at 10 µM: 0.997%

## CCc1csc(CNCC(=O)Nc2ccc(Cl)c(C)c2)n1
  cytotoxicity at 10 µM: 5.33%

## CC(=O)N1CCN(C(=O)NC(C)C)CC2(CNC(=O)C2)C1 (centres undefined)
  cytotoxicity at 10 µM: -1.63%

## O=c1cc(Cn2ccnc2)nc2n1CCCN(Cc1ccc(F)cc1)C2
  cytotoxicity at 10 µM: 7.17%

## COc1c(CNCc2ccc(S(C)(=O)=O)cc2)c(C)nn1C
  cytotoxicity at 10 µM: -8.27%

## CCOc1cccc(COC(=O)c2scnc2C)n1
  cytotoxicity at 10 µM: -0.966%

## Cc1ccc(C(C)(O)CNC(=O)c2sccc2Br)o1 (centres undefined)
  cytotoxicity at 10 µM: 4.77%

## OCC1CCCCN1CCn1ccnc1-c1ccc2c(c1)OCCO2 (centres undefined)
  cytotoxicity at 10 µM: -3.65%

## CCOCCn1c(=O)[nH]c2cc(C(=O)N(C)Cc3nc(C)c[nH]3)ccc21
  cytotoxicity at 10 µM: 6.09%

## CNC(=O)N1CC[C@H]2N(C)CC[C@@]2(C(=O)Nc2ccccc2)CC1
  cytotoxicity at 10 µM: -17.2%

## COc1cc(CN2CCC(COCc3ccccc3)CC2)cc(OC)c1
  cytotoxicity at 10 µM: -3.38%

## O=C1NCCN(C(=O)c2cn3ccsc3n2)C1Cc1ccccc1 (centres undefined)
  cytotoxicity at 10 µM: -9.51%

## NC(=O)c1c(SCCN2CCOCC2)sc2c(O)cc(=O)[nH]c12
  cytotoxicity at 10 µM: 1.17%

## CSC(C)C(=O)N1CCN(CC(C)(C)O)CC1 (centres undefined)
  cytotoxicity at 10 µM: -10.2%

## Cc1csc(C(=O)N2CCC(S(C)(=O)=O)C2)c1 (centres undefined)
  cytotoxicity at 10 µM: -5.21%

## CCc1c(C)[nH]c(C(C)(N)CC)nc1=O (centres undefined)
  cytotoxicity at 10 µM: -4.04%

## COC(=O)c1sc2nc3c(c(C(F)(F)F)c2c1N)CN(C(C)=O)CC3
  cytotoxicity at 10 µM: -8.18%

## Nc1cc(-c2cncnc2C2CCN(C(=O)c3ccccc3)C2)ccn1 (centres undefined)
  cytotoxicity at 10 µM: 1.32%

## COc1cccc(CNC(C)C)c1OCc1ccc(C)cc1
  cytotoxicity at 10 µM: 0.438%

## Cc1nc(C)n(CC2CCCN(CCOc3ccc(F)cc3)C2)n1 (centres undefined)
  cytotoxicity at 10 µM: -3.33%

## CC(=O)NCCC(Cc1ccccc1)c1ccco1 (centres undefined)
  cytotoxicity at 10 µM: -1.24%

## Fc1ccc2nc([C@H]3CCNC3)[nH]c2c1
  cytotoxicity at 10 µM: 9.21%

## CCn1nc(C)cc1NC(=O)CCn1nc(C)c(Br)c1C
  cytotoxicity at 10 µM: 10.8%

## Cc1nc(C2CCCN(C(=O)c3ccc(OCC4CC4)cc3)C2)no1 (centres undefined)
  cytotoxicity at 10 µM: -7.69%

## Cc1c(CNC(=O)C2CCCN2C(=O)C2CC2)oc2ccccc12 (centres undefined)
  cytotoxicity at 10 µM: 5.6%

## Cn1c(=O)c2c(n3ncnc13)NC(=O)CC2c1cccc(Br)c1 (centres undefined)
  cytotoxicity at 10 µM: 7.83%

## c1cc(-c2ccc3c(c2)CCC32CCN(c3nncs3)CC2)ccn1
  cytotoxicity at 10 µM: 20.4%

## O=c1ccc2c([nH]1)CCN(S(=O)(=O)c1ccc3c(c1)OCCO3)C2
  cytotoxicity at 10 µM: -3.06%

## Cc1nc(-c2nnc[nH]2)sc1C(=O)N1CCCC1Cn1cccn1 (centres undefined)
  cytotoxicity at 10 µM: 11.8%

## CCN(CC)CCCNC(=O)Nc1c(C)cccc1C(C)C
  cytotoxicity at 10 µM: -0.847%

## CN1[C@H](Cn2cncn2)C[C@@H]2CN(Cc3cccc(C#N)c3)CC[C@@H]21
  cytotoxicity at 10 µM: -9.78%

## CCOc1ccccc1C(=O)N1CCCC1c1ncc2c(n1)CCNC2 (centres undefined)
  cytotoxicity at 10 µM: 8.3%

## Cc1cccc(C(=O)NC(C(=O)NCc2ccc(O)nc2)C(C)C)c1 (centres undefined)
  cytotoxicity at 10 µM: -7.81%

## Cc1noc(C)c1C(=O)N1CCCN(Cc2cscn2)CC1
  cytotoxicity at 10 µM: -1.56%

## CCOC(=O)c1nc(CN2CCN(C(=O)NC3CCCCC3)CC2)cs1
  cytotoxicity at 10 µM: -3.47%

## Cn1nc(C(=O)NC2(c3ccccc3)CCC2)ccc1=O
  cytotoxicity at 10 µM: 1.42%

## CN1[C@H](CN2CCCC2)C[C@@H]2CN(C(=O)c3cnccn3)CC[C@@H]21
  cytotoxicity at 10 µM: 10.6%

## CCOC(=O)N1CCN(c2nc(N)c3ccccc3n2)CC1
  cytotoxicity at 10 µM: -5.52%

## O=C1CC(C(=O)Nc2nnc(-c3ccccn3)[nH]2)c2ccccc2N1 (centres undefined)
  cytotoxicity at 10 µM: 7.92%

## CCOCCN1CCN(Cc2coc(-c3cccc(F)c3)n2)CC1
  cytotoxicity at 10 µM: -2.87%

## O=C(c1cscn1)N1CC[C@@H]2[C@@H]1CCN2CC1CCOC1 (some centres undefined)
  cytotoxicity at 10 µM: -2.36%

## Cc1nc(C(C)(C)NCc2ncc(C3CC3)o2)sc1C
  cytotoxicity at 10 µM: 3.57%

## Cc1noc(C2CCCN(C(=O)c3ccc(Cl)cc3F)C2)n1 (centres undefined)
  cytotoxicity at 10 µM: -25.3%

## Cc1nn(CCNC(C)Cn2ccnc2)c(C)c1Cl (centres undefined)
  cytotoxicity at 10 µM: -5.19%

## CCOCC1CN(C(=O)c2ccnnc2)Cc2cnn(C)c21 (centres undefined)
  cytotoxicity at 10 µM: 7.07%

## CC(C)CN1CCn2c(COCc3cccnc3)nnc2C1
  cytotoxicity at 10 µM: 5.8%

## N#Cc1cc2n(n1)CCN(C(=O)CCc1c[nH]c3ccccc13)C2
  cytotoxicity at 10 µM: -9.64%

## COC(=O)N1CCCN(Cn2nc(C)c(Br)c2C)CC1
  cytotoxicity at 10 µM: 8.38%

## CC(COc1ccccc1)NCc1nncn1C1CCCCC1 (centres undefined)
  cytotoxicity at 10 µM: -4.23%

## CSc1ncccc1C(=O)N1CCC2(CC1)c1nc[nH]c1CCN2C
  cytotoxicity at 10 µM: 52.6%

## CS(=O)(=O)N1CCCC12CCCN(S(=O)(=O)c1ccc(F)cc1)C2 (centres undefined)
  cytotoxicity at 10 µM: 0.442%

## COc1cccc(CCNC(=O)NC(C)C)c1O
  cytotoxicity at 10 µM: 2.27%

## Cc1cnn(CC2CCCN2C(=O)c2ccc3nnc(C)n3c2)c1 (centres undefined)
  cytotoxicity at 10 µM: -8.11%

## Cc1cnc(N2CC[C@@H]3O[C@@H](COCc4ccccn4)CC[C@@H]32)nc1
  cytotoxicity at 10 µM: -88.3%

## Cc1cc(C)c(CNC(=O)NC(C)c2ccc3c(c2)CCC3)c(=O)[nH]1 (centres undefined)
  cytotoxicity at 10 µM: 27.4%

## O=C(NCc1ccc(F)cc1)C1CCCN(c2ccc3nncn3n2)C1 (centres undefined)
  cytotoxicity at 10 µM: -4.46%

## Cc1cc(N(C)CCC(O)c2ccccc2)n2nccc2n1 (centres undefined)
  cytotoxicity at 10 µM: -2.84%

## Cc1ccccc1CN1CCC2(CCCN2C(=O)C(C)C)CC1
  cytotoxicity at 10 µM: 11.7%

## CC(CNC(=O)c1cn(-c2ccccc2)nn1)Cn1cccn1 (centres undefined)
  cytotoxicity at 10 µM: -41.6%

## COc1cc(NC(=O)c2cc(Cl)ccc2F)c(C(=O)N(C)C)cc1OC
  cytotoxicity at 10 µM: -2.61%

## Cc1noc(C)c1CN(Cc1cccnc1)C1CN2CCC1CC2 (centres undefined)
  cytotoxicity at 10 µM: 1.91%

## Cc1noc(C)c1CN1C[C@@H](C(=O)O)[C@H](C(C)C)C1
  cytotoxicity at 10 µM: 3.51%

## CC(=O)N1CCC(c2cnc(NC3CCOCC3)cn2)CC1
  cytotoxicity at 10 µM: -3.73%

## Cc1nn(C)c2ncc(S(=O)(=O)N3CCCC(C)CC3)cc12 (centres undefined)
  cytotoxicity at 10 µM: 2.6%

## CC(=O)N(Cc1ncc(C)o1)C1CCN(Cc2ccccc2F)C1 (centres undefined)
  cytotoxicity at 10 µM: -8.08%

## CC1=N[C@@]2(CC[C@@H]3CN(S(=O)(=O)CC(C)C)C[C@@H]32)C(=O)N1C
  cytotoxicity at 10 µM: -84.6%

## Cc1ccccc1OCC(O)CN1CCC(Cn2cccn2)CC1 (centres undefined)
  cytotoxicity at 10 µM: -0.972%

## Cc1nc(CN2CCc3ncnc(-c4cccnc4)c3CC2)cs1
  cytotoxicity at 10 µM: 7.51%

## N#Cc1cccc(C(=O)N2C[C@H](CO)C[C@H](CN3CCCC3)C2)c1
  cytotoxicity at 10 µM: -1.04%

## COCc1csc(NC(=O)NCc2ncccc2C)n1
  cytotoxicity at 10 µM: -2.6%

## Cc1ccsc1CNC(=O)CSc1nnc[nH]1
  cytotoxicity at 10 µM: -0.655%

## Cc1ccc(CN2C[C@@H]3COC[C@H](C(=O)N4CCCCO4)[C@@H]3C2)o1
  cytotoxicity at 10 µM: 3.37%

## Nc1ncncc1-c1noc([C@@H]2CCCN2CC2CC2)n1
  cytotoxicity at 10 µM: -1.18%

## Cc1cccc(C(=O)N2CC[C@@H]3[C@H]2CCC(=O)N3c2ccccc2)n1
  cytotoxicity at 10 µM: -94.8%

## Cc1cc(C)cc(OCCC(=O)N2CCCC(n3cncn3)C2)c1 (centres undefined)
  cytotoxicity at 10 µM: -3.76%
